Assay results: ChEMBL document CHEMBL3414496, “Synthesis and biological evaluation of novel 2-heteroarylimino-1,3-thiazolidin-4-ones as potential anti-tumor agents” (Eur J Med Chem, 2015)
The source made the active and inactive calls. No cut-off for these calls is given here.

Columns and labels:
[1] = system: HT-29; assay: Induction of cell cycle arrest in human HT-29 cells assessed as accumulation at G2/M phase by propidium iodide staining based flow cytometry (reference value: 30 +/- 2%); assay type: functional
[2] = system: HT-29; assay: Induction of chromatin condensation in human HT-29 cells incubated for 2 days by DAPI staining based UV fluorescent microscopy; assay type: functional, cell-based
Procedure, shortened: (§1)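 HT29 cells in 35 mm dishes treated over two days, fixed in 70% ethanol for 5 min and rinsed with PBS. Stained with 1 µM DAPI in PBS for 15 min and imaged by UV fluorescence microscopy for nuclear morphology.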

[3] = system: HT-29; assay: Induction of nuclear fragmentation in human HT-29 cells incubated for 2 days by DAPI staining based UV fluorescent microscopy; assay type: functional, cell-based; procedure, shortened: as §1
[4] = system: HT-29; assay: Induction of mitochondrial membrane potential loss in human HT-29 cells incubated for 2 days by JC1 staining based UV fluorescent microscopy; assay type: functional, cell-based
Procedure, shortened: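 HT29 cells in dishes exposed to test agents, then 1 µM JC-1 added to the medium for 15 min at 37°C. Cells washed with warm PBS and imaged by fluorescence microscopy for J-aggregates (red channel). 50 µM CCCP for 15 min served as depolarization control.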

[5] = system: HT-29; assay: Induction of ROS generation in human HT-29 cells at cytotoxic IC50 level after 4 hrs by DCF-DA staining based fluorescence assay; assay type: functional, cell-based
Procedure, shortened: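 HT29 cells treated two days after seeding, then loaded with 50 µM DCF-DA for 15 min at 37°C. Cells trypsinized, washed and resuspended in PBS, and 30 000 cells/sample read by flow cytometry (FL-1). Expressed as % of DMSO-treated cells; […] for 1 h served as positive control. Triplicates from three independent experiments.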

[6] = system: HT-29; assay: Induction of Nrf2 expression in human HT-29 cells nuclei homogenates over 1 to 6 hrs by Western blotting method; assay type: functional, cell-based
Procedure, shortened: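 HT29 cells treated and fractionated, and nuclear homogenates immunoblotted with anti-Nrf2 (1:500) after SDS-PAGE and nitrocellulose transfer. Primary antibody overnight at 4°C, HRP secondary and chemiluminescence. Blots stripped and reprobed for GAPDH (1:10 000) for normalization, with the DMSO ratio set to 1.00. Representative of three independent experiments.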

[7] = system: HT-29; assay: Induction of autophagy in human HT-29 cells assessed as increase in acidic vesicles by acridine orange staining based flow cytometry; assay type: functional, cell-based
Procedure, shortened: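 HT29 cells treated for two days with daily medium changes, stained with 1 µg/ml acridine orange for 15 min, then trypsinized and suspended in PBS. FL-3 fluorescence read by flow cytometry on 30 000 cells/sample and expressed in arbitrary units relative to DMSO-treated cells. Triplicates from three independent experiments.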

[8] = system: HT-29; assay: Induction of autophagy in human HT-29 cells assessed as increase in beclin-1 protein expression by Western blotting method; assay type: functional, cell-based
Procedure, shortened: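 HT29 cells in flasks treated over two days. Total protein homogenates immunoblotted with anti-beclin-1 (1:500), with GAPDH as loading control.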

[9] = system: HT-29; assay: Induction of redox status changes in human HT-29 cells assessed as RNS content by DAF-2DA staining based fluorescence assay (reference value: 100%); assay type: functional
Procedure, shortened: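 HT29 cells treated two days after seeding, then loaded with 1 µM DAF-2DA for 30 min at 37°C. Cells trypsinized and resuspended in PBS, and 30 000 cells/sample measured by flow cytometry (FL-1). Expressed as % of DMSO-treated cells. Triplicates from three independent experiments.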

[10] = system: HT-29; assay: Induction of redox status changes in human HT-29 cells assessed as RNS content by DHR123 staining based fluorescence assay (reference value: 100%); assay type: functional
Procedure, shortened: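 HT29 cells treated two days after seeding, then loaded with 25 µM DHR for 20 min at 37°C. Cells trypsinized and resuspended in PBS, and 30 000 cells/sample read by flow cytometry (FL-1). Expressed as % of DMSO controls. Triplicates from three independent experiments.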

[11] = system: HT-29; assay: Induction of redox status changes in human HT-29 cells assessed as GSH content by fluorescence based microtiter plate method (reference value: 100%); assay type: functional
Procedure, shortened: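 HT29 cells exposed 48 h after seeding for 24 h, then extracted into ice-cold 10% perchloric acid with 2 mM EDTA and spun at 15 000 g. GSH in the supernatant measured by a fluorescence microtiter plate method; pellet protein measured by modified Lowry. Values in nmol GSH/mg protein, shown as % of DMSO controls. Triplicates from three experiments.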

[12] = system: HT-29; assay: Inhibition of cell growth in human HT-29 cells assessed as mitotic index ratio in absence of 1 mM ascorbic acid (reference value: 1); assay type: functional
Procedure, shortened: (§2)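 HT29 cells treated daily from 48 h after seeding, over three days with daily medium changes, in 0.1% (v/v) DMSO vehicle. Cells trypsinised, mixed 1:1 with 0.04% trypan blue, and living cells counted by haemocytometer under microscope. Mitotic index is treated count relative to DMSO control. Triplicate determinations, two independent experiments, mean ± S.E.M.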

[13] = system: HT-29; assay: Inhibition of cell growth in human HT-29 cells assessed as mitotic index ratio in presence of 1 mM ascorbic acid (reference value: 1.12 +/- 0.03); assay type: functional
[14] = system: HT-29; assay: Cytotoxicity against human HT-29 cells after 72 hrs by MTT assay; assay type: functional, cell-based; details: HT-29, 72 h
Procedure, shortened: (§3)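 Cells seeded at 10^4/well, exposed 24 h later to graded concentrations (0.01–100 µM) for 72 h at 37°C; MTT 0.5 mg/ml for 2 h, formazan dissolved in DMSO, absorbance at 570 nm. […] Colon lines in DMEM, breast lines in RPMI, both with 10% FCS.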

[15] = Cytotoxicity against human HCT116 cells after 72 hrs by MTT assay; assay type: functional, cell-based; details: HCT-116, 72 h; procedure, shortened: as §3
[16] = system: SW-620; assay: Cytotoxicity against human SW620 cells after 72 hrs by MTT assay; assay type: functional, cell-based; details: SW-620, 72 h; procedure, shortened: as §3
[17] = system: MCF7; assay: Cytotoxicity against human MCF7 cells after 72 hrs by MTT assay; assay type: functional, cell-based; details: MCF7, 72 h; procedure, shortened: as §3
[18] = system: MDA-MB-231; assay: Cytotoxicity against human MDA-MB-231 cells after 72 hrs by MTT assay; assay type: functional, cell-based; details: MDA-MB-231, 72 h; procedure, shortened: as §3
[19] = system: HT-29; assay: Growth inhibition of human HT-29 cells at cytotoxic IC50 level after 3 days by trypan blue dye exclusion assay; assay type: functional
Procedure, shortened: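 HT29 cells treated 48 h after seeding, dosed daily with daily medium change over three days; drug diluted in DMSO, controls 0.1% (v/v) DMSO. Cells trypsinized, mixed 1:1 with 0.04% trypan blue, live cells counted by hematimeter. Reported as mitotic index (treated/DMSO count); triplicates from two independent experiments.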

[20] = system: HT-29; assay: Reduction in cell growth of human HT-29 cells at cytotoxic IC50 level after 3 days by trypan blue dye exclusion assay; assay type: functional, cell-based; procedure, shortened: as §2
[21] = system: HT-29; assay: Induction of cell cycle arrest in human HT-29 cells assessed as accumulation at subG1 phase by propidium iodide staining based flow cytometry (reference value: 6.9 +/- 0.5%); assay type: functional
[22] = system: HT-29; assay: Induction of cell cycle arrest in human HT-29 cells assessed as accumulation at G0/G1 phase by propidium iodide staining based flow cytometry (reference value: 46.1 +/- 0.4%); assay type: functional
[23] = system: HT-29; assay: Induction of redox status changes in human HT-29 cells assessed as ROS content in absence of 1 mM ascorbic acid by DCF-DA staining based fluorescence assay (reference value: 100%)
[24] = system: HT-29; assay: Induction of redox status changes in human HT-29 cells assessed as ROS content in presence of 1 mM ascorbic acid by DCF-DA staining based fluorescence assay (reference value: 65.7 +/- 4.7%)

COc1ccc(/C=C2\S/C(=N\c3csc(-c4ccc(Cl)cc4)c3)NC2=O)cc1
Activity [1]: 80.6% | Activity [2]: Active | Activity [3]: Active | Activity [4]: Active | Activity [5]: Active | Activity [6]: inactive | Activity [7]: Active | Activity [8]: Active | Activity [9]: 169.7% | Activity [10]: 85.9% | Activity [11]: 88.8% | Ratio [12]: 0.03 | Ratio [13]: 0.03 | IC50 [14]: 3800 nM | IC50 [15]: 1300 nM | IC50 [16]: 28100 nM | IC50 [17]: 1000 nM | IC50 [18]: 1200 nM | growth inhibition (GI) [19]: 90% | inhibition [20]: Active | Activity [21]: 21.6% | Activity [22]: 1.2% | Activity [23]: 123.1% | Activity [24]: 97%

COc1ccc(/C=C2\S/C(=N\c3nc(-c4ccc(Cl)cc4)cs3)NC2=O)cc1
Activity [2]: Active | Activity [3]: Active | Activity [4]: Active | Activity [6]: inactive | Activity [7]: Active | Activity [8]: Active | Activity [9]: 103.3% | Activity [10]: 80.9% | Activity [11]: 117% | IC50 [14]: 400 nM | IC50 [15]: 400 nM | IC50 [16]: 50 nM | IC50 [17]: 100 nM | IC50 [18]: 300 nM | growth inhibition (GI) [19]: <25%

CN(C)c1ccc(/C=C2\S/C(=N\c3nc(-c4ccc(Cl)cc4)cs3)NC2=O)cc1
Activity [2]: Active | Activity [3]: Active | Activity [4]: Active | Activity [6]: inactive | Activity [7]: Active | Activity [8]: Active | Activity [9]: 144.4% | Activity [10]: 157.6% | Activity [11]: 109.1% | Ratio [12]: 0.13 | IC50 [14]: 500 nM | IC50 [15]: 200 nM | IC50 [16]: 200 nM | IC50 [17]: 100 nM | IC50 [18]: 300 nM | growth inhibition (GI) [19]: <25% | Activity [23]: 252.5%

CN(C)c1ccc(/C=C2\S/C(=N\c3csc(-c4ccc(Cl)cc4)c3)NC2=O)cc1
Activity [1]: 83.7% | Activity [2]: Active | Activity [3]: Active | Activity [4]: Active | Activity [5]: Active | Activity [6]: inactive | Activity [7]: Active | Activity [8]: Active | Activity [9]: 294.4% | Activity [10]: 80.1% | Activity [11]: 84.6% | Ratio [12]: 0.02 | Ratio [13]: 0.02 | IC50 [14]: 1500 nM | IC50 [15]: 500 nM | IC50 [16]: 800 nM | IC50 [17]: 400 nM | IC50 [18]: 800 nM | growth inhibition (GI) [19]: 90% | inhibition [20]: Active | Activity [21]: 29% | Activity [22]: 1.5% | Activity [23]: 177.8% | Activity [24]: 133.6%

Cc1ccc(/C=C2\S/C(=N\c3csc(-c4ccc(Cl)cc4)c3)NC2=O)cc1
Activity [1]: 84% | Activity [2]: Active | Activity [3]: Active | Activity [4]: Active | Activity [5]: Active | Activity [6]: inactive | Activity [7]: Active | Activity [8]: Active | Activity [9]: 155% | Activity [10]: 95% | Activity [11]: 73.9% | Ratio [12]: 0.02 | Ratio [13]: 0.02 | IC50 [14]: 6400 nM | IC50 [15]: 1000 nM | IC50 [16]: 1500 nM | IC50 [17]: 900 nM | IC50 [18]: 900 nM | growth inhibition (GI) [19]: 90% | inhibition [20]: Active | Activity [21]: 21.5% | Activity [22]: 1.2% | Activity [23]: 172% | Activity [24]: 102.5%

COc1ccc(/C=C2\S/C(=N\c3csc(-c4ccc(Cl)cc4)c3)NC2=O)cc1OC
Activity [1]: 86.4% | Activity [2]: Active | Activity [3]: Active | Activity [4]: Active | Activity [5]: Active | Activity [7]: Active | Activity [8]: Active | Activity [9]: 116.3% | Activity [10]: 83.6% | Activity [11]: 108.1% | Ratio [12]: 0.04 | Ratio [13]: 0.04 | IC50 [14]: 10900 nM | IC50 [15]: 1700 nM | IC50 [16]: > 50000 nM | IC50 [17]: 7600 nM | IC50 [18]: 1900 nM | growth inhibition (GI) [19]: 90% | inhibition [20]: Active | Activity [21]: 20.6% | Activity [22]: 2.3% | Activity [23]: 141.6% | Activity [24]: 112.1%
